Sampled rows, rich in hits. Any-hit rate of the full collection: about 1.8%.
CHRM5 antagonist = antagonists of human muscarinic M5 receptor (CHRM5). P08912. CHO-hM5 cells, Fluo-8 calcium fluorescence, ACh EC80. inhibition, % at 3 µM. hit rate 0.59% among 360,000. AID 624040;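 active = inhibition above a per-plate cutoff, the mean of that plate's test compounds plus 3 SD, cut at about 27% in these data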;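 note: 0% = acetylcholine EC80 with DMSO and 100% = DMSO without agonist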
M5 PAM = CHRM5 positive allosteric modulation; P08912; CHO-K1 hM5, Fluo-8 calcium, ACh EC20 PAM; 0% = ACh EC20, 100% = ACh EC100; activation, % at 3 µM; hit rate 0.3% among 360,000; AID 624038;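 active = activation above the run cutoff, the mean activation of all test compounds plus 3 SD, cut at about 18% in these data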
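Assay system: CHO-K1 hM5 cells. Also added: acetylcholine at EC20 concentration, added after compound. Dosing: 3 µM, single dose. Times: compound preincubation 140 s before EC20 acetylcholine addition. Signal: Fluo-8 calcium fluorescence. Measure: % activation relative to EC20 and EC100 ACh responses. Repeats: singlicate, one well per test compound.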
M4 antag = CHRM4 antagonism in calcium assay | inhibition, % at 3 µM | hit rate 0.73% among 360,000 | CHO-hM4 cells, ACh EC80, Fluo-8 calcium fluorescence;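 active = inhibition above its plate's cutoff, the mean inhibition of sample wells plus 3 SD, cut at about 27% in these data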;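 note: 0% = acetylcholine EC80 with DMSO and 100% = DMSO without agonist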
Target sequence (P08173 whole entry, looked up): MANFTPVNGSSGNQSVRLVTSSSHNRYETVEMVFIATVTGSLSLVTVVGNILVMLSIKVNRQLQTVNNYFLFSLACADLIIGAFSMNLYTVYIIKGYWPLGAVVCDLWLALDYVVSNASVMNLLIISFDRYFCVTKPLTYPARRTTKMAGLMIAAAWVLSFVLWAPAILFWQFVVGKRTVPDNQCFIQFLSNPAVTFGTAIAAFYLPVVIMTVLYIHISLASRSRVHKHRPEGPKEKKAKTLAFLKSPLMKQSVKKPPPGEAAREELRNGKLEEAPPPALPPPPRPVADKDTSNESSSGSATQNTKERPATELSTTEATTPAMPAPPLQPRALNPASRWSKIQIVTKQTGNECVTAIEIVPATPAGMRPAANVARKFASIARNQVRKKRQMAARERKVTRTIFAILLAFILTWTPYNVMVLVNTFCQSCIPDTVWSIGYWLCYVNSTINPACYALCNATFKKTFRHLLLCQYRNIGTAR
CHRM5 agonist = CHRM5 agonism in calcium assay; P08912; CHO-K1 hM5 cells, Fluo-8 calcium fluorescence; 0% DMSO wells, 100% maximal acetylcholine response; activation, % at 3 µM; hit rate 0.19% among 360,000;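 active = activation above the run's mean over test compounds plus 3 SD, cut at about 23% in these data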;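 note: signal is peak over basal fluorescence ratio across the kinetic read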
CHRM4 PAM = CHRM4 positive allosteric modulation | P08173 | hit rate 0.4% among 360,000 | CHO-K1 hM4/Gqi5, Fluo-8 calcium fluorescence, ACh EC20; 0% = ACh EC20, 100% = maximal ACh | activation, % at 3 µM;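 active = activation above its plate's cutoff, the mean activation of sample wells plus 3 SD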
CHRM4 agonist = agonists of human muscarinic M4 receptor (CHRM4); P08173; CHO-K1 hM4/Gqi5, Fluo-8 calcium fluorescence; vehicle 0%, full acetylcholine response 100%; activation, % at 3 µM; hit rate 0.14% among 360,000;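 active = activation above the run mean over all test wells plus 3 SD, cut at about 32% in these data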;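 note: peak over basal fluorescence ratio per well then scaled between controls; 0% = DMSO wells and 100% = acetylcholine at EC100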
The depositor's hits bear a star.

SMILES	CHRM5 antagonist	M5 PAM	M4 antag	CHRM5 agonist	CHRM4 PAM	CHRM4 agonist
CC(C)n1nnnc1SCC(=O)N1CCOCC1	-3	5	28*	-2	8	0
O=C(Nc1ccccc1)Nc1csc2ccccc12	29*	-29	11	10	-8	16
NC(=O)c1ccsc1NC(=O)COC(=O)/C=C/c1ccccc1[N+](=O)[O-]	20	-40	31*	5	-8	23
CC(=O)O[C@]1(C(C)=O)CC[C@H]2[C@@H]3C=C(C)C4=CC(=O)CC[C@@H]4[C@H]3CC[C@@]21C	6	-6	17	-1	-10	1
O=C(Nc1ccc(Cl)c(Cl)c1)OCc1cncs1	17	-10	20	-4	2	8
Cc1nn(CC(=O)NCCN2CCOCC2)c(=O)c2cc3sccc3n12	2	-1	7	-1	-1	0
CCOC(=O)COc1ccc(S(=O)(=O)N2CCN(c3ccccc3F)CC2)cc1	6	-5	1	4	-6	2
O=C(O)c1cccc(Cn2c(Cl)c(/C=N/NC(=O)c3cccc(O)c3)sc2=O)c1	-16	6	33*	5	12	0
CCC(CO)NCC#Cc1ccccc1 (centres undefined)	7	2	40*	-6	-16	2
O=C(NCc1ccccc1)C(c1ccco1)N(C(=O)c1ccccn1)c1ccccc1 (centres undefined)	49*	-9	-3	-5	-1	5
N#Cc1nc(-c2ccccc2Cl)oc1N1CCN(C(=O)c2ccco2)CC1	-19	23*	-7	0	7	0
Nc1c(C(=O)c2ccc(Cl)cc2)sc2nc3c(cc12)CCC3	7	-2	10	-2	23*	1
CCOC(=O)C(Cc1ccnc2ccccc12)=NO	19	-5	2	-4	-1	6
Cc1ccc(OCCNC(=O)C(=O)NCc2ccco2)cc1	-3	-7	27*	-2	-18	1
Nc1[nH]c2cc([N+](=O)[O-])ccc2c1-c1ccccn1	32*	-17	21	26*	-20	54*
O=C(Nc1cccc(C(F)(F)F)c1)Nc1ccc(N2CCCC2)c(S(=O)(=O)Nc2ccccc2Cl)c1	28*	-14	26	-1	-14	5
COc1ccccc1C(=O)Nc1nc(-c2ccc(S(=O)(=O)N3CCOCC3)cc2)cs1	30*	-55	36*	3	-15	22
Cc1ccc(F)cc1CNC(=O)C1CCC(=O)N(CCc2ccccc2)C1 (centres undefined)	8	2	7	-1	1	1
COC(=O)Cn1c(=O)n(CCc2ccccc2)c(=O)c2c3c(sc21)CCCC3	22	-16	30*	-8	-32	-3
Cc1ccc(S(=O)(=O)Nc2cccc3ncccc23)cc1	-1	-2	-5	-1	12	4
CCN(CC(=O)Nc1ccc(OC)cc1)C(=O)CN1C(=O)NC(C)(c2ccc3ccccc3c2)C1=O (centres undefined)	32*	-11	4	-6	-3	4
NS(=O)(=O)c1ccc(NC(=O)/C=C/c2cn(-c3ccccc3)nc2-c2cccc(Cl)c2)cc1	4	7	-2	-1	-4	1
Cc1ccc(COc2coc(CN3CCN(C(=O)c4ccco4)CC3)cc2=O)cc1	5	3	-8	0	13	1
O=C(O)C1CCN(C(=O)c2cccc3ccccc23)CC1	-7	5	-26	0	18*	1
COc1ccc(-c2nn(-c3ccccc3)cc2C(=O)NC(=S)Nc2cc(Cl)ccc2Cl)cc1	-16	22*	-1	5	27	2
SMILES	CHRM5 antagonist	M5 PAM	M4 antag	CHRM5 agonist	CHRM4 PAM	CHRM4 agonist
CC(=O)CCc1ccc(OCCCCN2CCC(Cc3ccccc3)CC2)cc1	25	-30	75*	-15	-27	4
O=C(O)c1ccc(NC2=C/C(=N/S(=O)(=O)c3cccs3)c3ccccc3C2=O)cc1	4	2	-1	1	3	4
CCN1C(=O)c2cccc3c(N)ccc(c23)C1=O	27*	-19	44*	104*	-24	317*
CC1CCCCN1S(=O)(=O)c1ccc([N+](=O)[O-])cc1 (centres undefined)	11	-10	29*	-24	-14	0
O=[N+]([O-])c1cccc(S(=O)(=O)c2ccc(NCCO)c([N+](=O)[O-])c2)c1	0	-7	-4	-1	-9	14
CCN(CC)c1ccc(/C=C/C(=O)c2ccc(Br)cc2)cc1	67*	-18	67*	113*	-17	94*
Cc1ccc2c(c1)N(C(=O)CCC(=O)N1CCN(c3ccccn3)CC1)CC(C)O2 (centres undefined)	4	-5	3	0	-5	3
CCOc1ccc(Nc2cc(C)nc3c(C)cccc23)cc1	-11	20*	-2	0	-4	1
CCOCCCNC(=O)Cn1ncc2c(=O)oc3ccccc3c21	5	-4	39*	1	2	4
COc1cc2cc(C(=O)NCCc3c[nH]c4ccccc34)c(N)nc2cc1OC	25	-22	7	24*	-3	33*
COc1ccc(F)cc1S(=O)(=O)N1CCc2ccccc2C1	-3	0	-16	-3	-2	3
CC(C)CNC(=O)COC(=O)C1c2ccccc2Oc2ccccc21	-2	-1	-25	-3	-6	3
Cc1nnsc1C(=O)NC1CCCc2c1cnn2-c1ccc(C(C)(C)C)cc1 (centres undefined)	28*	-13	10	-2	-5	13
O=C1c2cccc3c(N4CCCCC4)ccc(c23)C(=O)N1c1ccc(O)cc1	18	-9	4	21	1	11
O=[N+]([O-])c1cc([N+](=O)[O-])c(Oc2cccc3ccccc23)cc1NN1CCCCC1	-13	9	-3	3	30*	2
O=C1/C(=C/c2cccc(Br)c2)SC(=S)N1CCC(=O)N(CCO)c1ccccc1	4	9	-8	2	4	1
CSc1nc(SCCN(C)C)c2c3c(sc2n1)COC(C)(C)C3	-7	17	-14	-1	7	52*
Clc1ccc(C[n+]2csc3ccccc32)cc1	9	15	9	18	-8	0

Source: PubChem BioAssay
